Assay results published in PMC8992017 (Journal of medicinal chemistry, 2019).
“Also recorded” adds a separate entry of the source.

Tests used:
NF-κB = NF-κB activation in THP1-Blue NF-κB reporter cells; assay type: cell-based; settings: compound 5 μM + LPS, compared with compound 1
In short: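 THP1-Blue NF-κB cells at 10^5/well in RPMI with 10% FBS, pen/strep and Normocin. Test compound (1 mM DMSO stock) was diluted into LPS medium, giving final 5 μM compound ([…]), with LPS co-added. After 20 h, supernatant SEAP was measured colorimetrically with QuantiBlue at 630 nm. Two-point normalized: reference sulfonamide + LPS = 200%, LPS alone = 100%; mean ± SEM.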

ISRE = ISRE activity in ISRE-bla THP-1 reporter cells; assay type: cell-based; settings: compound 5 μM + IFN-α, compared with compound 1
In short: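 ISRE-bla THP-1 cells at 5×10^4/well in RPMI with 10% dialyzed FBS, 0.1 mM non-essential amino acids, 1 mM pyruvate and pen/strep. Test compound (1 mM DMSO stock) was diluted in IFN-α medium, giving final 5 μM compound ([…]) and final 100 U/mL IFN-α. Incubation 16 h, then CCF4-AM FRET substrate 3 h at RT in the dark. Excitation 405 nm; background-subtracted 465/535 nm emission ratio. Two-point normalized: reference sulfonamide + IFN-α = 200%, IFN-α alone = 100%; mean ± SEM.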

| Molecule | NF-κB activity (in words) (NF-κB) | ISRE activity (in words) (ISRE) |
| --- | --- | --- |
| CCOc1ccc(NS(=O)(=O)c2cc(OC)c(Cl)cc2OC)cc1 [Compound 31, 4-Chloro-N-(4-ethoxyphenyl)-2,5-dimethoxybenzenesulfonamide] | inactivity | inactivity |
| COc1cc(NS(=O)(=O)c2ccc(C(N)=O)cc2)c(OC)cc1Cl [Compound 27, 4-(N-(4-chloro-2,5-dimethoxyphenyl)sulfamoyl)benzamide] | lost activity | lost activity |
| CCOc1ccc(S(=O)(=O)N(CCCNC(=O)CCCC[C@H]2SC[C@H]3NC(=O)N[C@H]32)c2cc(OC)c(Cl)cc2OC)cc1 [Compound 58, N-(3-((N-(4-chloro-2,5-dimethoxyphenyl)-4-ethoxyphenyl)sulfonamido)propyl)-5-((3aR,4R,6aS)-2-oxohexahydro-1H-thieno[3,4-d]imidazol-4-yl)pentanamide] | equipotent to compound 1 | equipotent to compound 1 |
| CCOc1ccc(S(=O)(=O)Nc2ccc(Cl)c(OC)c2)cc1 [Compound 4, N-(4-chloro-3-methoxyphenyl)-4-ethoxybenzenesulfonamide] | complete loss of activity | complete loss of activity |
| CCOc1ccc(S(=O)(=O)Nc2cc(OC)c(Cl)c(OC)c2)cc1 [Compound 8, N-(4-chloro-3,5-dimethoxyphenyl)-4-ethoxybenzenesulfonamide] | complete loss of activity | complete loss of activity; also recorded: slightly skewed ISRE activity |
| CCOc1ccc(S(=O)(=O)N(CCc2ccccc2)c2cc(OC)c(Cl)cc2OC)cc1 [Compound 47, N-(4-chloro-2,5-dimethoxyphenyl)-4-ethoxy-N-phenethylbenzenesulfonamide] | potent analogs | potent analogs |
| COc1cc(NS(=O)(=O)c2ccccc2OC)c(OC)cc1Cl [Compound 24, N-(4-chloro-2,5-dimethoxyphenyl)-2-methoxybenzenesulfonamide] | none of these molecules was active | none of these molecules was active |
| CCNC(=O)CCCN(c1cc(OC)c(Cl)cc1OC)S(=O)(=O)c1ccc(OCC)cc1 [Compound 54, 4-((N-(4-chloro-2,5-dimethoxyphenyl)-4-ethoxyphenyl)sulfonamido)-N-ethylbutanamide] | retaining the NF-κB activity | reduction in ISRE activity |
| COc1cccc(S(=O)(=O)Nc2cc(OC)c(Cl)cc2OC)c1 [Compound 23, N-(4-chloro-2,5-dimethoxyphenyl)-3-methoxybenzenesulfonamide] | none of these molecules was active | none of these molecules was active |
| COc1cc(NS(=O)(=O)c2ccc(CN)cc2)c(OC)cc1Cl [Compound 21, 4-(aminomethyl)-N-(4-chloro-2,5-dimethoxyphenyl)benzenesulfonamide] | either weakly active or completely inactive | either weakly active or completely inactive |
| CCOc1ccc(S(=O)(=O)Nc2cc(OC)c(N=[N+]=[N-])cc2OC)cc1 [Compound 59, N-(4-azido-2,5-dimethoxyphenyl)-4-ethoxybenzenesulfonamide] | potent | potent |
| CCOc1ccc(S(=O)(=O)N(CCCO)c2cc(OC)c(Cl)cc2OC)cc1 [Compound 51, N-(4-chloro-2,5-dimethoxyphenyl)-4-ethoxy-N-(3-hydroxypropyl)benzenesulfonamide] | retained activity in both the assays | retained activity in both the assays |
| CCOc1ccc(S(=O)(=O)Nc2cc(OC)c(Br)cc2OC)cc1 [Compound 7, N-(4-bromo-2,5-dimethoxyphenyl)-4-ethoxybenzenesulfonamide] | retained activity | retained activity; also recorded: slightly skewed ISRE activity |
| COc1cc(NS(=O)(=O)c2ccc(O)cc2)c(OC)cc1Cl [Compound 11, N-(4-chloro-2,5-dimethoxyphenyl)-4-hydroxybenzenesulfonamide] | not tolerated | not tolerated |
| CCOc1ccc(S(=O)(=O)Nc2cc(OC)ccc2OC)cc1 [Compound 6, N-(2,5-dimethoxyphenyl)-4-ethoxybenzenesulfonamide] | retained activity | retained activity |
| CCCc1ccc(S(=O)(=O)Nc2cc(OC)c(Cl)cc2OC)cc1 [Compound 16, N-(4-chloro-2,5-dimethoxyphenyl)-4-propylbenzenesulfonamide] | loss of activity | loss of activity |
| COc1cc(NS(=O)(=O)c2ccc([N+](=O)[O-])cc2)c(OC)cc1Cl [Compound 17, N-(4-chloro-2,5-dimethoxyphenyl)-4-nitrobenzenesulfonamide] | either weakly active or completely inactive | either weakly active or completely inactive |
| COc1ccc(S(=O)(=O)Nc2cc(OC)c(Cl)cc2OC)cc1N [Compound 60, 3-Amino-N-(4-chloro-2,5-dimethoxyphenyl)-4-methoxybenzenesulfonamide] | resurgence of activity | resurgence of activity |
| CCOc1ccc(S(=O)(=O)N(CCCN)c2cc(OC)c(Cl)cc2OC)cc1.Cl [Compound 55, N-(3-aminopropyl)-N-(4-chloro-2,5-dimethoxyphenyl)-4-ethoxybenzenesulfonamide hydrochloride] | recovered | recovered |
| 3-Bromo-N-(4-chloro-2,5-dimethoxyphenyl)-4-ethoxybenzenesulfonamide [Compound 25] | inactive | inactive |
| COc1cc(NS(=O)(=O)c2ccc(N)cc2)c(OC)cc1Cl [Compound 18, 4-Amino-N-(4-chloro-2,5-dimethoxyphenyl)benzenesulfonamide] | either weakly active or completely inactive | either weakly active or completely inactive |
| CCOC(=O)CN(c1cc(OC)c(Cl)cc1OC)S(=O)(=O)c1ccc(OCC)cc1 [Compound 49, Ethyl N-(4-chloro-2,5-dimethoxyphenyl)-N-((4-ethoxyphenyl)sulfonyl)glycinate] | retained dual NF-κB and ISRE activities | retained dual NF-κB and ISRE activities |
